Test results: ChEMBL document CHEMBL1146510, “New cytotoxic naphthopyrane derivatives from Adenaria floribunda” (2004)
Values after ≈ are worked out from the molar mass of the structure shown.

How the values were obtained:
Type in all cases: functional
SF-268 = experiment: Cytotoxicity against human SF268 cells
How it was run: (§1)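 Human cancer cell lines tested: MCF-7 (breast), H-460 (lung) and SF-268 (central nervous system). Cytotoxicity was run by a previously published cell-line screening method. The same three lines were used to follow activity through fractionation.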

MCF7 = experiment: Cytotoxicity against human MCF7 cells; how it was run: as §1
NCI-H460 = experiment: Cytotoxicity against human H460 cells; how it was run: as §1

Compound | GI50 (SF-268) [µg/mL] | GI50 (MCF7) [µg/mL] | GI50 (NCI-H460) [µg/mL]
COc1c(CC=C(C)C)c(O)c2c(O)c3c(cc2c1CC=C(C)C)O[C@H](C)CC3=O [ADENAFLORINE A] | 0.13 (≈ 0.317 µM) | 0.24 (≈ 0.585 µM) | 0.16 (≈ 0.39 µM)
COc1c(CC=C(C)C)c(O)c2c(O)c3c(=O)cc(C)oc3cc2c1CC=C(C)C [ADENAFLORINE B] | 3.9 (≈ 9.55 µM) | 4.3 (≈ 10.5 µM) | 2.9 (≈ 7.1 µM)
CC(=O)c1c2c(c3cc(OCC=C(C)C)c(CC=C(C)C)c(O)c3c1O)C=CC(C)(C)O2 [ADENAFLORINE C] | 1.4 (≈ 3.21 µM) | 1.2 (≈ 2.75 µM) | 1.1 (≈ 2.52 µM)
CC(=O)c1c(O)c(CC=C(C)C)c2cc(OCC=C(C)C)c3c(c2c1O)OC(C)(C)C=C3 [ADENAFLORINE D] | > 10 | > 10 | 9.3 (≈ 21.3 µM)
